KCNQ1 pot: potentiators or activators of KCNQ1 channel, primary screen, cell-based, thallium flux, high-throughput | 0.35% of 310,000 active | B-score at 10 µM | Potassium voltage-gated channel subfamily KQT member 1 (Homo sapiens), P51787 | CHO-K1 KCNQ1, thallium flux FluxOR fluorescence; stronger effect = higher value | AID 2648, 2010;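 active = fluorescence ratio B-score, a plate-corrected score, at least three library SD, with initial intensity B-score within 5 SD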
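Assay system: CHO-K1 cells stably expressing KCNQ1; Medium: assay buffer with matched DMSO; Also added: K+/Tl+ depolarizing stimulus; Dosing: single dose; Timing: dye 90 min, compound 20 min, room temperature; Measured by: kinetic FluxOR thallium fluorescence, 10-s 1-Hz baseline, 110-s post-stimulus read; Read-out: peak-minus-minimum fluorescence over initial fluorescence, negative-control normalized, B-scored.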
Kir21 inh: inhibitors of mouse Kir2.1 inward-rectifier potassium channel; Inward rectifier potassium channel 2 (Mus musculus), P35561; HEK293-Kir2.1, FluxOR thallium flux fluorescence; stronger effect = lower value; B-score at 10 µM; 0.85% of 310,000 active; AID 1672, 2009;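 active = fluorescence ratio B-score at or below minus 3 SD of library scores, with starting-brightness B-score within 2 SD, cut at about -4.2 in these data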;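 also: channel flux triggered by added potassium and thallium sulfate stimulus; B-score of peak minus minimum fluorescence over baseline after thallium stimulus; more negative B-score means stronger Kir2.1 block with less thallium influx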
Target sequence (P35561 whole entry, looked up): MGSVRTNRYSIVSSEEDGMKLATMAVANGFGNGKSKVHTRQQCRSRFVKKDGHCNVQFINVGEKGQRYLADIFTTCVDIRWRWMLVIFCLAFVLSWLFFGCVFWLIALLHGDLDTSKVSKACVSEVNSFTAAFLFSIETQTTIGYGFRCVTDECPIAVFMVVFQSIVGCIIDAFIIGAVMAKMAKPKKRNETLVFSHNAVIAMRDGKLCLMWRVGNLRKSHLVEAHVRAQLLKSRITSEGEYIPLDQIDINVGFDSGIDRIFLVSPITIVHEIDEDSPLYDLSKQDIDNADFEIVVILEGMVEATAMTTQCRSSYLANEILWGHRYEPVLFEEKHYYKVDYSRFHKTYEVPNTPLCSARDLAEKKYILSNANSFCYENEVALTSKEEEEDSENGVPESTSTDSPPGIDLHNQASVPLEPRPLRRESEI
hERG rescue: hERG rescue from dofetilide block, primary screen, cell-based, CHO-hERG, FluxOR thallium flux, dofetilide IC70; dofetilide IC70 present; 0.51% of 310,000 active; activation (rescue from dofetilide block), less the hit threshold, % at 10 µM; AID 1511, 2009;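 active = activation above the mean of controls blocked by dofetilide plus 5 SD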;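 also: thallium influx through hERG after potassium depolarization seen as dye fluorescence rise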
KCNK9 inh: KCNK9 potassium channel inhibitors, primary screen, HEK293 cells, thallium flux. Potassium channel subfamily K member 9 (Homo sapiens), Q9NPC2. FluxOR thallium flux fluorescence; stronger effect = lower value. B-score at 10 µM. 1.2% of 310,000 active. AID 488922, 2010;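 active = ratio B-score over 3 SD below the library mean, with starting fluorescence within 5 SD of its mean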;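 also: negative B-score means less thallium flux so channel inhibition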
Target sequence (Q9NPC2 whole entry, looked up): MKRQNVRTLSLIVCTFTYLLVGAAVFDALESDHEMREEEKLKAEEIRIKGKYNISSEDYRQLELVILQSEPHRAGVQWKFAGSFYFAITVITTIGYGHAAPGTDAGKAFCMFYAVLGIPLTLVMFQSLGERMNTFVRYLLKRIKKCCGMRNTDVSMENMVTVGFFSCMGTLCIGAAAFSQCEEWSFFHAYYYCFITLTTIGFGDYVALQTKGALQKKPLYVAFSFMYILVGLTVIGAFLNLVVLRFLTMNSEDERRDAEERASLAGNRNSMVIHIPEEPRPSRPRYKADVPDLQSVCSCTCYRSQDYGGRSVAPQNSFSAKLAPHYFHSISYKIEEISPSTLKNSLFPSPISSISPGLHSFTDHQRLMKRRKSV
KCNQ1 inh: inhibitors of human KCNQ1 channel, primary screen, cell-based, thallium flux, high-throughput. 1.3% of 310,000 active. Potassium voltage-gated channel subfamily KQT member 1 (Homo sapiens), P51787. CHO-K1 KCNQ1, FluxOR thallium flux fluorescence; stronger effect = higher value. B-score at 10 µM;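 active = compounds whose thallium flux B-score, printed positive for inhibition, exceeds three library SD while starting fluorescence stays within three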;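 also: channel opened by potassium depolarization with thallium stimulus after 20 min compound exposure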
KCNK3 inh: human KCNK3 channel inhibitors, primary screen, CHO cells, FluxOR thallium flux, B-score | Potassium channel subfamily K member 3 (Homo sapiens), O14649 | B-score at 10 µM | 0.84% of 340,000 active | FluxOR fluorescence; stronger effect = lower value;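 active = B-score under library mean minus 4 SD, starting fluorescence ratio at most library mean plus 5 SD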;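 also: more negative B-score means stronger inhibition of thallium flux through KCNK3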
KCNK9 inh conf: KCNK9 potassium channel inhibitors, confirmation, HEK293 cells, thallium flux, duplicate. 43% of 4,900 active. inhibition, % at 10 µM. AID 492992, 2010. FluxOR thallium flux fluorescence. shares compounds with KCNK9 inh;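 active = thallium signal inhibited by more than 5 SD of the compound-free buffer control wells, on both duplicate plates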
Kir2-1 spec: mouse Kir2.1 channel inhibition, confirmation, selectivity assay for KCNK9 modulator project, cell-based, HEK293, thallium flux; shares compounds with KCNK9 inh; Kir2.1 cells, FluxOR thallium flux fluorescence; inhibition, % at 10 µM; 4% of 4,900 active; AID 492993, 2010;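 active = thallium signal drop more than 5 SD beyond the mean of the no-compound control wells, seen in both duplicate plates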;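 also: signal is fluorescence rise after thallium addition divided by baseline fluorescence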
KCNK9 uninduced: thallium flux in non-induced HEK293 cells, confirmation, counter-screen for KCNK9 inhibitor project, cell-based, second counter screen, non-induced KCNK9-HEK293; inhibition, % at 10 µM; 40% of 4,900 active; shares compounds with KCNK9 inh; FluxOR thallium flux; AID 492997, 2010;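 active = thallium signal drop beyond 5 SD of the untreated control mean, on both duplicate plates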
Each line names hits and unclear results; the compound was inactive in the other large screens (follow-up assays come after a bar, where shown). Most compounds without a hit are left out; they make up all but 3.7% or so of the library.

Cc1cccc(/C=N/NC(=O)C[n+]2ccccc2)c1	none (no result: KCNQ1 pot, Kir21 inh, hERG rescue, KCNK9 inh, KCNQ1 inh)
Cc1ccc(NCc2nc3ccccc3n2CCOc2ccccc2)cc1	KCNK9 inh -12 | KCNK9 inh conf 40% | Kir2-1 spec inactive | KCNK9 uninduced 38%
c1ccc(OCCOc2ccccc2-c2nnco2)cc1	KCNK9 inh -8.4 | KCNK9 inh conf inactive | Kir2-1 spec inactive | KCNK9 uninduced 28%
C=CCn1c(=N)n(CC(=O)c2ccc(OC)cc2)c2ccccc21	none
Cc1ccc(NC(=S)N2CCCCCC2)cc1	none
CSC(=S)NN=C(C)c1cccc(C)n1	none (no result: KCNQ1 pot, Kir21 inh, hERG rescue, KCNK9 inh, KCNQ1 inh)
Cc1cc(NC(=O)CSc2nc3cc(Cl)ccc3s2)no1	none
CCC(C)Cn1cnc2c(SCc3ccccn3)nc(N)nc21 (stereo unspecified)	none (no result: KCNQ1 pot, Kir21 inh, hERG rescue, KCNK9 inh, KCNQ1 inh)
CCN1C(=O)/C(=C\c2nc3ccccc3c(=O)n2CC)c2ccccc21	none | KCNK9 inh conf inactive | Kir2-1 spec inactive | KCNK9 uninduced inactive
CCOC(=O)C1=C(CC)Nc2ccccc2N=C1NC(=O)c1oc2ccccc2c1C	KCNK9 inh -11 | KCNK9 inh conf 35% | Kir2-1 spec inactive | KCNK9 uninduced 27%
O=C(Nc1ccc(Br)cc1Br)c1cccc2c1C(=O)N(C1CCCCC1)C2	KCNK9 inh -17.7 | KCNK9 inh conf 49.5% | Kir2-1 spec inactive | KCNK9 uninduced 33.0%
CC(C)/C=C/C(=O)N1CCCC(N2CCN(c3ccccc3F)CC2)C1 (stereo unspecified)	none | KCNK9 inh conf inactive | Kir2-1 spec inactive | KCNK9 uninduced inactive
CC(C)CC(OC(=O)CC1Sc2ccccc2NC1=O)C(=O)NC1CCCC1 (stereo unspecified)	KCNK9 inh -8.94 | KCNK9 inh conf inactive | Kir2-1 spec inactive | KCNK9 uninduced inactive
CCCOc1cccc(C(=O)NC(=S)Nc2cccc(C(F)(F)F)c2)c1	none | KCNK9 inh conf inactive | Kir2-1 spec inactive | KCNK9 uninduced inactive
CC(C)(C)n1nc2c(c1NC(=O)C1CC(=O)N(c3ccc(Cl)cc3)C1)CS(=O)(=O)C2 (stereo unspecified)	none
O=C(/C=C/c1ccc(OC2CSC2)cc1)c1ccccc1	KCNK9 inh -16 | KCNK9 inh conf 42% | Kir2-1 spec inactive | KCNK9 uninduced 28%
CCOc1ccc(NC(=S)NC(=O)c2c(Cl)cnn2CC)c([N+](=O)[O-])c1	none
CN(CCc1ccccc1)C(=O)c1cccc(NC(=O)Cc2cccc(NC(=O)C3CCCN(C(=O)C4CC4)C3)c2)c1 (stereo unspecified)	none (no result: KCNQ1 pot, Kir21 inh, hERG rescue, KCNK9 inh, KCNQ1 inh)
N#CC1=C(N)OC2=C(CCc3ccccc32)C1c1ccccc1 (stereo unspecified)	KCNK9 inh -8.65 | KCNK9 inh conf 36.5% | Kir2-1 spec inactive | KCNK9 uninduced 39.5%
CCC1(O)CC2CN(CCc3c([nH]c4ccccc34)C(C(=O)OC)(c3cc4c(cc3OC)N(C=O)C3C(O)(C(=O)OC)C(OC(C)=O)C5(CC)C=CCN6CCC43C65)C2)C1 (stereo unspecified)	none (no result: KCNQ1 pot, Kir21 inh, hERG rescue, KCNK9 inh, KCNQ1 inh)
Cc1ccsc1/C=N/NC(=O)c1nnn(-c2nonc2N)c1CSc1ccccc1	none
CCc1ccccc1NC(=S)N(CCN(C)C)C(C)c1cccnc1 (stereo unspecified)	none
CC1(C)SC2C(C(=O)O)N=C(Cc3ccccc3)N2C1C(=O)O (stereo unspecified)	none (no result: KCNQ1 pot, Kir21 inh, hERG rescue, KCNK9 inh, KCNQ1 inh)
Oc1ccccc1C1=NN(c2ccccc2)C(c2ccc(F)cc2)C1 (stereo unspecified)	none
CN(Cc1ccccc1)C(=O)C1CCCN1S(=O)(=O)c1ccc(Cl)cc1 (stereo unspecified)	none (no result: KCNQ1 pot, Kir21 inh, hERG rescue, KCNK9 inh, KCNQ1 inh)
CCCC[C@@H]1CCCO[C@@](C(=O)NCc2ccc(C)o2)(C(F)(F)F)C1	none | KCNK9 inh conf inactive | Kir2-1 spec inactive | KCNK9 uninduced inactive
CCN(CC)C(=O)c1ccc(COc2ccccc2Cl)cc1	KCNK9 inh -8.7 | KCNK9 inh conf 36% | Kir2-1 spec inactive | KCNK9 uninduced 24%
NCCCC[C@H](N)c1nnc([C@H](CC(=O)O)NC(=O)C2CCNCC2)o1	none
CCCCCNC(=O)c1ccc2c(=O)[nH]c3c(C(=O)NCC4CCCO4)sc(=S)n3c2c1 (stereo unspecified)	none
CN(C)/C=C(/C#N)C(=O)c1cccc(Oc2ccc(C(C)(C)C)cc2)c1	none | KCNK9 inh conf inactive | Kir2-1 spec inactive | KCNK9 uninduced 42%
Nc1cc2c(cc1[N+](=O)[O-])OCCO2	none
COc1ccc(C2C(C(C)=O)=C(Nc3ccccc3)CC(C)(O)C2C(C)=O)cc1OC (stereo unspecified)	none
Cc1c(Nc2cc(N3CCOCC3)c3nonc3c2[N+](=O)[O-])c(=O)n(-c2ccccc2)n1C	none (no result: KCNK3 inh)
CCCCCCCC[n+]1cccc2c3ccccc3ccc21	Kir21 inh -10.6, KCNK9 inh -14, KCNQ1 inh 9 | KCNK9 inh conf 62.0% | Kir2-1 spec 86.0% | KCNK9 uninduced inactive
Cc1cc2c(=O)n(Cc3ccco3)c(SCC(=O)N3CCCc4ccccc43)nc2s1	none | KCNK9 inh conf inactive | Kir2-1 spec inactive | KCNK9 uninduced inactive
CC(C)c1ccc(OCC(=O)N2CCc3ccccc3C2)cc1	none | KCNK9 inh conf inactive | Kir2-1 spec inactive | KCNK9 uninduced inactive
COc1ccc(Sc2nnc(Cc3ccccc3)c3ccccc23)cc1	KCNK9 inh -15 | KCNK9 inh conf inactive | Kir2-1 spec inactive | KCNK9 uninduced 27%
O=C(COc1ccccc1)Nc1ccccc1N1CCN(c2ccc(F)cc2)CC1	KCNK9 inh -8.64 | KCNK9 inh conf inactive | Kir2-1 spec inactive | KCNK9 uninduced 27.5%
CCOc1ccccc1NC(=O)Cc1coc2ccc(C)cc12	KCNK9 inh -10.9 | KCNK9 inh conf 25.0% | Kir2-1 spec inactive | KCNK9 uninduced 43.0%
